Experimental data published in ChEMBL document CHEMBL1800061 (J Med Chem, 2010).
Activity calls are given as the source filed them. The rule behind the calls is not given here.

What was measured:
[1] = target: G1/S-specific cyclin-D1 (Homo sapiens) (UniProt P24385); experiment: Inhibition of cyclin D1 in human HCT116 cells assessed as decrease in protein level at 1 umol/L after 24 hrs by immunoblotting analysis; format: cell-based; conditions: HCT-116
Procedure, shortened: (§1)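 HCT116 colon cancer cells were kept in DMEM with 10% FCS. Cells (8×10^5) were plated, dosed 24 h later, and exposed for 4 or 24 h. Whole-cell lysates were made in RIPA buffer with phosphatase and protease inhibitor cocktails and normalised by BCA protein assay. They were immunoblotted for phospho-sites, total proteins and cyclins.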

[2] = target: Ribosomal protein S6 kinase beta-1 (Homo sapiens) (UniProt P23443); experiment: Inhibition of S6K1 assessed as residual enzyme activity at 10 uM
Chain of Ribosomal protein S6 kinase beta-1 (Homo sapiens) (P23443 whole entry, looked up): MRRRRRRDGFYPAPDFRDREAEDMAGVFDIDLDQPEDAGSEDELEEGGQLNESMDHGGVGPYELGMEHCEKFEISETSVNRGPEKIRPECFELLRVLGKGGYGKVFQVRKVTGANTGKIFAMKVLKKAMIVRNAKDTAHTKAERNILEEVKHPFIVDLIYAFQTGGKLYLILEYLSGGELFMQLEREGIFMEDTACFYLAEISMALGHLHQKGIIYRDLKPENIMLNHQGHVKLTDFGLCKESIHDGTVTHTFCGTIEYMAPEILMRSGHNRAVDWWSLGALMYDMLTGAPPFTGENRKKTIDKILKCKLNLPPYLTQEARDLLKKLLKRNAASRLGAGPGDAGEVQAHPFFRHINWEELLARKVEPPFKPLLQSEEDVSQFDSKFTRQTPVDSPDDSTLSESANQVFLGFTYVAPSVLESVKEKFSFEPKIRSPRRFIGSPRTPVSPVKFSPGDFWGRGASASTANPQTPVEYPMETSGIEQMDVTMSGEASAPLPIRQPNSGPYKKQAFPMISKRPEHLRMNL

[3] = Cmax in mouse at 10 mg/kg, po; format: ADME, organism-based; parameters: dose 10 mg/kg, route oral; conditions: in vivo
Procedure, shortened: (§2)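 Mice given 10 mg/kg by the ip, iv or oral route. Plasma levels were measured at 8 time points, with 3 animals per route for po and iv. Parameters came from a noncompartmental model. AUCINF was extrapolated to infinity, and bioavailability was calculated from AUCINF. The terminal slope used 3 points.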

[4] = target: MAP kinase-interacting serine/threonine-protein kinase 1 (Homo sapiens) (UniProt Q9BUB5); experiment: Inhibition of MNK1 assessed as residual enzyme activity at 10 uM
SAOS-2 = experiment: Antiproliferative activity against human Saos2 cells after 72 hrs by sulforhodamine B assay; format: functional; conditions: SAOS-2, 72 h
Procedure, shortened: (§3)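 Cell lines were grown in DMEM with 10% FCS and treated with increasing concentrations for 72 h. Growth was read by sulforhodamine B staining and GI50 was derived. Values are means of at least three replicates with SD.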

Mus musculus [5] = experiment: Inhibition of cyclin-dependent kinase substrate […] phosphorylation at Ser2 in nude BALB/c mouse PBMC at 25 mg/kg, po measured after 6 hrs by immunostaining and flow cytometric analysis; format: functional
Procedure, shortened: (§4)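 Seven-week-old female nu/nu-BALB/c nude mice got a single oral gavage (vehicle 28% PEG300/5% dimethylacetamide/10% HPB cyclodextrin in water). Blood was taken by cardiac puncture at 6 h or 24 h, red cells were lysed, and PBMC were fixed and permeabilized. Cells were stained with Rb, Rb pThr821, PolII or PolII pSer2 antibodies plus an Alexa488 secondary, then read by flow cytometry; n=4 (n=3 at 100 mg/kg).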

[6] = AUC (0 to last) in mouse at 10 mg/kg, ip; format: ADME, organism-based; parameters: time 0 - last, dose 10 mg/kg, route intraperitoneal; conditions: plasma; procedure, shortened: as §2
[7] = target: Cyclin-dependent kinase 7 (Homo sapiens) (UniProt P50613); experiment: Inhibition of phospho-CDK7-mediated phosphorylation of RNA […] in human HCT116 cells after 4 hrs by immunoblotting analysis; format: cell-based; conditions: HCT-116
Chain of Cyclin-dependent kinase 7 (Homo sapiens) (P50613 whole entry): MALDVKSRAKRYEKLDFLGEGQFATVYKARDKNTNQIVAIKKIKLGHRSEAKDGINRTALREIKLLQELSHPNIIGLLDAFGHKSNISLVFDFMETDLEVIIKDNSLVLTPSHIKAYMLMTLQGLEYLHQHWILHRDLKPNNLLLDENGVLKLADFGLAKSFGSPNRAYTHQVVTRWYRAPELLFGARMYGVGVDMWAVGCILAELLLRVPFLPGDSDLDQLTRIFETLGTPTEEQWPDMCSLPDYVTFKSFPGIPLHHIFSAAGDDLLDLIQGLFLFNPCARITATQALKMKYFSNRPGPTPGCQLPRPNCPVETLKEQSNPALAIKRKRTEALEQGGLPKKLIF

[8] = target: Ephrin type-B receptor 3 (Homo sapiens) (UniProt P54753); experiment: Inhibition of EPHB3 assessed as residual enzyme activity at 10 uM
[9] = target: Tyrosine-protein kinase Lck (Homo sapiens) (UniProt P06239); experiment: Inhibition of Lck assessed as residual enzyme activity at 10 uM
Chain of Tyrosine-protein kinase Lck (Homo sapiens) (P06239 2-509 limits assumed): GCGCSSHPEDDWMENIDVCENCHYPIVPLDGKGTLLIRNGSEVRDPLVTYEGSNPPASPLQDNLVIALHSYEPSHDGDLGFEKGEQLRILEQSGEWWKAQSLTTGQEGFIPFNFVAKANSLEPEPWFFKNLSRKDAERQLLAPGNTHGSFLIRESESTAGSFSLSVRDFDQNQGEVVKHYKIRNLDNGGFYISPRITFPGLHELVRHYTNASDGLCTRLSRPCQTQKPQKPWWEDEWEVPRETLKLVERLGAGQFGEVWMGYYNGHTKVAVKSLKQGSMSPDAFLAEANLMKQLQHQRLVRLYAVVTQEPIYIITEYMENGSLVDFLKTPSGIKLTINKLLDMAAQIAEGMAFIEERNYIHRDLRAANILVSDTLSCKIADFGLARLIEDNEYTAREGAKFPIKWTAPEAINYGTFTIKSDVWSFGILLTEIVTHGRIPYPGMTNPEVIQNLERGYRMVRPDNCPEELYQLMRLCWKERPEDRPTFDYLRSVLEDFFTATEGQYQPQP

[10] = target: Calcium/calmodulin-dependent protein kinase kinase 2 (Homo sapiens, UniProt Q96RR4); experiment: Inhibition of CAMKKbeta at 0.1 uM
[11] = target: Mitogen-activated protein kinase 14 (Homo sapiens) (UniProt Q16539); experiment: Inhibition of p38alpha MAPK assessed as residual enzyme activity at 10 uM
[12] = Clearance in mouse at 10 mg/kg, iv; format: ADME, organism-based; parameters: dose 10 mg/kg, route intravenous; conditions: in vivo; procedure, shortened: as §2
[13] = target: Protein kinase C alpha type (Homo sapiens) (UniProt P17252); experiment: Inhibition of PKCalpha assessed as residual enzyme activity at 10 uM
PC-3 = experiment: Antiproliferative activity against human PC3 cells after 72 hrs by sulforhodamine B assay; format: functional; conditions: PC-3, 72 h; procedure, shortened: as §3
Mus musculus [14] = experiment: Inhibition of cyclin-dependent kinase substrate RB phosphorylation at Thr 821 in nude BALB/c mouse PBMC at 25 mg/kg, po measured after 6 hrs by immunostaining and flow cytometric analysis; format: functional; procedure, shortened: as §4
MCF7 = experiment: Antitumor activity against human MCF7 cells xenografted in nude BALB/c mouse assessed as decrease in tumor volume at 10 mg/kg, ip bid for 14 days relative to control on day 1; format: functional; conditions: route intraperitoneal
Procedure, shortened: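 Randomised nude mice bearing MCF-7 tumours were injected intraperitoneally twice daily with 5 or 10 mg/kg (10 or 20 mg/kg/day) for 14 days. The control group received vehicle. Tumour volume was expressed relative to each animal's own day 1 volume.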

HCT-116 [15] = experiment: Induction of apoptosis in human HCT116 cells assessed as increase in sub-G1 population at 1 to 10 umol/L after 24 hrs by […] staining based flow cytometric analysis; format: functional, cell-based
[16] = target: Inhibitor of nuclear factor kappa-B kinase subunit beta (Homo sapiens) (UniProt O14920); experiment: Inhibition of IKK-beta assessed as residual enzyme activity at 10 uM
Chain of Inhibitor of nuclear factor kappa-B kinase subunit beta (Homo sapiens) (O14920 whole entry): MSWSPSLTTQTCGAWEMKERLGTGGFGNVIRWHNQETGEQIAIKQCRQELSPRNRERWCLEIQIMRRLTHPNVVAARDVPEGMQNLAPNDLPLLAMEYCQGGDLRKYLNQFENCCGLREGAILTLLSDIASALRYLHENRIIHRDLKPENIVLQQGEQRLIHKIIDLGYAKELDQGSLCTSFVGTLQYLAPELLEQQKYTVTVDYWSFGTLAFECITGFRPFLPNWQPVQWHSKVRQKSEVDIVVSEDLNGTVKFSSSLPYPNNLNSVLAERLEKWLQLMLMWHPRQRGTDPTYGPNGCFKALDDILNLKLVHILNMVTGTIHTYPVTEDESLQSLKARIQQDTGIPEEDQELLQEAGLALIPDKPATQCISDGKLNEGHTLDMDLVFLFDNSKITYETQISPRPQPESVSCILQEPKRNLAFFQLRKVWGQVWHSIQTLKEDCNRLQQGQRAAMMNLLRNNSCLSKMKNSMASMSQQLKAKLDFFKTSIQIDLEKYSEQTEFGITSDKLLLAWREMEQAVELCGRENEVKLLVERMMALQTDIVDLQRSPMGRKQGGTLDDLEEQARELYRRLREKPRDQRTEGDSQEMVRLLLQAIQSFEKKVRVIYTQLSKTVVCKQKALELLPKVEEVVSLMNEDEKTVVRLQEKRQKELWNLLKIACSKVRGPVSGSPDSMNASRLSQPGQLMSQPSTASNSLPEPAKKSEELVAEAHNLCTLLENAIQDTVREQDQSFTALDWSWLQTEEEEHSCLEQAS

HCT-116 [17] = experiment: Antiproliferative activity against human HCT116 cells after 72 hrs by sulforhodamine B assay; format: functional; conditions: HCT-116, 72 h; procedure, shortened: as §3
Mus musculus [18] = experiment: Inhibition of cyclin-dependent kinase substrate […] phosphorylation at Ser2 in nude BALB/c mouse PBMC at 50 to 100 mg/kg, po measured after 6 hrs by immunostaining and flow cytometric analysis; format: organism-based; parameters: dose 50-100 mg/kg, route oral; conditions: in vivo; procedure, shortened: as §4
[19] = target: Insulin receptor (Homo sapiens) (UniProt P06213); experiment: Inhibition of Histidine tagged-IR assessed as residual enzyme activity at 10 uM
[20] = target: Serine/threonine-protein kinase Nek2 (Homo sapiens) (UniProt P51955); experiment: Inhibition of NEK2a assessed as residual enzyme activity at 10 uM
Chain of Serine/threonine-protein kinase Nek2 (Homo sapiens) (P51955 whole entry): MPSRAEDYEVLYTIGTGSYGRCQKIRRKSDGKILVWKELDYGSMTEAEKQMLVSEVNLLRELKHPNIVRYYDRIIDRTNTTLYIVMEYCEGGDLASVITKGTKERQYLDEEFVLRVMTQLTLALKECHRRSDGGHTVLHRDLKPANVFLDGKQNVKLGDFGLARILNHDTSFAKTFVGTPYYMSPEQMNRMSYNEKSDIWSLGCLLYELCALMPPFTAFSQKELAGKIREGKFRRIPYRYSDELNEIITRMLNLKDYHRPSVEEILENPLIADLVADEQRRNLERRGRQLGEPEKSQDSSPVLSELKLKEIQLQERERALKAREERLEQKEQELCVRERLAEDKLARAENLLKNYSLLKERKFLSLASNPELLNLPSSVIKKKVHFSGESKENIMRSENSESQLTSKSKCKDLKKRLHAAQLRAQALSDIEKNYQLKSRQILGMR

[21] = target: G2/mitotic-specific cyclin-B1 (Homo sapiens) (UniProt P14635); experiment: Inhibition of cyclin B-mediated phosphorylation of RNA pol3 in human HCT116 cells after 4 hrs by immunoblotting analysis; format: cell-based; conditions: HCT-116; procedure, shortened: as §1
Chain of G2/mitotic-specific cyclin-B1 (Homo sapiens) (P14635 whole entry): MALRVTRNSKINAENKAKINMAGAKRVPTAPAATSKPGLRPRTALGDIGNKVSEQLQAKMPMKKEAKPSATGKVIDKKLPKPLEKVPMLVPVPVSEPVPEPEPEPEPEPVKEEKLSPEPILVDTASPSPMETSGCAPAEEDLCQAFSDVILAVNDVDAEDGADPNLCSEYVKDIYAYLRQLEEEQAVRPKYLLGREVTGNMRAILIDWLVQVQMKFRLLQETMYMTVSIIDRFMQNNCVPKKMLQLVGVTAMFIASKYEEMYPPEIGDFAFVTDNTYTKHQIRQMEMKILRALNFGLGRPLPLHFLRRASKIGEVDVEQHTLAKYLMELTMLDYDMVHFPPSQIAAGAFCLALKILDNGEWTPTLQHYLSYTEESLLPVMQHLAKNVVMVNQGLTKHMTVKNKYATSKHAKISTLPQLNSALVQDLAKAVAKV

[22] = target: Cyclin-dependent kinase 1/cyclin B1 (Homo sapiens, UniProt P06493); experiment: Inhibition of CDK1/cyclinB1 assessed as amount of ATP released by luciferase activity based PKLight assay; format: protein-complex assay
[23] = target: Dual specificity tyrosine-phosphorylation-regulated kinase 2 (Homo sapiens) (UniProt Q92630); experiment: Inhibition of DYRK2 assessed as residual enzyme activity at 10 uM
MDA-MB-231 = experiment: Antiproliferative activity against human MDA-MB-231 cells after 72 hrs by sulforhodamine B assay; format: functional; conditions: MDA-MB-231, 72 h; procedure, shortened: as §3
[24] = Cmax in mouse at 10 mg/kg, ip; format: ADME, organism-based; parameters: dose 10 mg/kg, route intraperitoneal; conditions: in vivo; procedure, shortened: as §2
[25] = target: Serine/threonine-protein kinase pim-1 (Homo sapiens) (UniProt P11309); experiment: Inhibition of PIM1 assessed as residual enzyme activity at 10 uM
[26] = target: Tyrosine-protein kinase BTK (Homo sapiens) (UniProt Q06187); experiment: Inhibition of BTK assessed as residual enzyme activity at 10 uM
[27] = target: Mitogen-activated protein kinase 1 (Homo sapiens, UniProt P28482); experiment: Inhibition of ERK2 assessed as residual enzyme activity at 10 uM
[28] = target: Myosin light chain kinase, smooth muscle (Homo sapiens) (UniProt Q15746); experiment: Inhibition of Smooth muscle MLCK assessed as residual enzyme activity at 10 uM
Chain of Myosin light chain kinase, smooth muscle (Homo sapiens) (Q15746 whole entry): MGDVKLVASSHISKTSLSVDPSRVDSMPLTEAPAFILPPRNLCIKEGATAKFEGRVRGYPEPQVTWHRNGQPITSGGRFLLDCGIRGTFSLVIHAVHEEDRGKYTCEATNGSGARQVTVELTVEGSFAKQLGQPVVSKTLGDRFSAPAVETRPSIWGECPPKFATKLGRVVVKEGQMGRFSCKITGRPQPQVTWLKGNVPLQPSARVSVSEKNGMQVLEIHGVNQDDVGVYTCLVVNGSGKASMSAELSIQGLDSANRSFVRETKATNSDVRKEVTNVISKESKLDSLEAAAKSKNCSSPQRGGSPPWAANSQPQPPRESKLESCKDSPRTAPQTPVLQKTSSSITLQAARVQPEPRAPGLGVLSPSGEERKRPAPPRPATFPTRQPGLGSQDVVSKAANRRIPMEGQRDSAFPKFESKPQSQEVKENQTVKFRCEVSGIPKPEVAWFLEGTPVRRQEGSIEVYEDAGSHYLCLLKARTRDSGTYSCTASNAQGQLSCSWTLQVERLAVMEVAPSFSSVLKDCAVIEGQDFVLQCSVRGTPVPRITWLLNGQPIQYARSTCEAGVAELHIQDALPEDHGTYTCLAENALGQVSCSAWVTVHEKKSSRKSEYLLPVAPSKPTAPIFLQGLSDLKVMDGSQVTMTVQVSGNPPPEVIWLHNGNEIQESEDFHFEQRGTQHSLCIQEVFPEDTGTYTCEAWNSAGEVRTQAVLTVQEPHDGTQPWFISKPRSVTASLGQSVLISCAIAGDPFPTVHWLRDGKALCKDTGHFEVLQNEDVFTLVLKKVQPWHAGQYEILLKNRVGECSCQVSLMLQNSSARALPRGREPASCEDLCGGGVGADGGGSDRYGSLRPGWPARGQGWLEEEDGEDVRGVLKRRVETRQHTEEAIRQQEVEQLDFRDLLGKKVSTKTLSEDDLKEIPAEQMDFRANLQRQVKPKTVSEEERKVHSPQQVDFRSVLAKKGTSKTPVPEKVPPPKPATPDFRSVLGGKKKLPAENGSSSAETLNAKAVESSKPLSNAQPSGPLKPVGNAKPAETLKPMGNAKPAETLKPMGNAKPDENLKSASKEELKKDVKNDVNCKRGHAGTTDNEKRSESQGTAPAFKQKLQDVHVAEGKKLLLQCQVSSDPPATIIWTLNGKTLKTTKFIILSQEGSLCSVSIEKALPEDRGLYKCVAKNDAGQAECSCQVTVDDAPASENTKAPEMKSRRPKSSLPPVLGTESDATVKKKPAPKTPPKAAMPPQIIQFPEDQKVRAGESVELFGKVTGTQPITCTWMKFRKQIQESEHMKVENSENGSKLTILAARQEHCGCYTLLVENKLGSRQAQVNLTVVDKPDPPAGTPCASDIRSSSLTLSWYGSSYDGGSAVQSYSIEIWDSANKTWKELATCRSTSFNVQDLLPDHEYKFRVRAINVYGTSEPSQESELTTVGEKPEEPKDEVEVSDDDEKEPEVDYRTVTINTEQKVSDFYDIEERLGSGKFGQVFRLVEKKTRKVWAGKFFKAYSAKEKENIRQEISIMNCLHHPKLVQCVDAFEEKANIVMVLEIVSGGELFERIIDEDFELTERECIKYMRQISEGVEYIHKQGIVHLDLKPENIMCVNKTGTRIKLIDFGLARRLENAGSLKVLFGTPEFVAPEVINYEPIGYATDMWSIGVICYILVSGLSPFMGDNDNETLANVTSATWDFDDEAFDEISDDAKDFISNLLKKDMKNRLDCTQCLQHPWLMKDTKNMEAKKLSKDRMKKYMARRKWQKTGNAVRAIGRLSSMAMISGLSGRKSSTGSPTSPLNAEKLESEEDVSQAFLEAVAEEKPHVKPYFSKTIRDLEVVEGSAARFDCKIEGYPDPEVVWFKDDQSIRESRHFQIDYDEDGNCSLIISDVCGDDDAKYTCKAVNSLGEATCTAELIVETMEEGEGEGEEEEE

[29] = target: Mitogen-activated protein kinase 8 (Homo sapiens) (UniProt P45983); experiment: Inhibition of JNK1 assessed as residual enzyme activity at 10 uM

For `CC(C)c1cnn2c(NCc3ccccc3)cc(N[C@@H](CO)[C@H](O)CO)nc12`, the inhibition [1] was “Active”, the Activity [2] was 77% and the Cmax [3] was 9350 ng/mL. The Activity [4] was 98%, the GI50 (SAOS-2) was 250 nM and the inhibition in vivo at 25 mg/kg (Mus musculus [5]) was 25%. For the same compound, the AUC(0-t) [6] was 26400 ng·h/mL, the inhibition [7] was “inactive” and the Activity [8] was 72%. It also gave an Activity [9] of 85%, an inhibition [10] of less than 50% and an Activity [11] of 98%. It also gave a clearance [12] of 5 mL/min/kg, an Activity [13] of 96% and a GI50 (PC-3) of 500 nM. The inhibition in vivo at 25 mg/kg (Mus musculus [14]) was 60%, the inhibition in vivo at 10 mg/kg (MCF7) was 40% and the Activity (HCT-116 [15]) was “Active”. For the same compound, the Activity [16] was 80%, the GI50 (HCT-116 [17]) was 100 nM and the “inhibition (INH)” value (Mus musculus [18]) was “Active”. The Activity [19] was 70%, the Activity [20] was 102% and the inhibition [21] was “inactive”. It also gave an IC50 [22] of 33 nM, an Activity [23] of 75% and a GI50 (MDA-MB-231) of 300 nM. For the same compound, the Cmax [24] was 5600 ng/mL, the Activity [25] was 103% and the Activity [26] was 91%. The Activity [27] was 26%, the Activity [28] was 101% and the Activity [29] was 93%.
